The list is not random: actives were taken first. Their share in the collection is about 0.77%.
bIAP inhibitor: blocks bovine intestinal alkaline phosphatase activity | inhibition, % at 20 µM | 190,000 tested, under 10 active | AID 1019 | purified bovine IAP, CDP-star luminescence, 30 min;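 active = over 50% inhibition of intestinal alkaline phosphatase at 20 µM in the single-dose screen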
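test system = bovine IAP enzyme | medium = DEA buffer 100 mM, pH 9.8, with MgCl2 1.0 mM, ZnCl2 0.02 mM | detection = luminescence | dosing = single compound dose of 20 µM, 2% DMSO final | incubation = 30 min reaction at room temperature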
mIAP block: mouse IAP inhibition; purified mouse IAP, CDP-Star luminescence, 30 min; inhibition, % at 10 µM; hit rate 0.2% among 330,000; AID 2806;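 active = inhibition of at least 40% at 10 µM in the primary screen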;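 also: plate controls were DMSO with enzyme for no effect and no enzyme wells for full effect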
hIAP act: human IAP activation. purified human IAP, CDP-Star luminescence, 30 min; stronger effect = higher value; 1 = vehicle-only enzyme, 0 = enzyme-free background. activation factor at 10 µM. P09923. hit rate 0.16% among 330,000. AID 2524;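 active = activation factor of the enzyme at least 2-fold when tested at 20 µM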
Target sequence (P09923 whole entry, looked up): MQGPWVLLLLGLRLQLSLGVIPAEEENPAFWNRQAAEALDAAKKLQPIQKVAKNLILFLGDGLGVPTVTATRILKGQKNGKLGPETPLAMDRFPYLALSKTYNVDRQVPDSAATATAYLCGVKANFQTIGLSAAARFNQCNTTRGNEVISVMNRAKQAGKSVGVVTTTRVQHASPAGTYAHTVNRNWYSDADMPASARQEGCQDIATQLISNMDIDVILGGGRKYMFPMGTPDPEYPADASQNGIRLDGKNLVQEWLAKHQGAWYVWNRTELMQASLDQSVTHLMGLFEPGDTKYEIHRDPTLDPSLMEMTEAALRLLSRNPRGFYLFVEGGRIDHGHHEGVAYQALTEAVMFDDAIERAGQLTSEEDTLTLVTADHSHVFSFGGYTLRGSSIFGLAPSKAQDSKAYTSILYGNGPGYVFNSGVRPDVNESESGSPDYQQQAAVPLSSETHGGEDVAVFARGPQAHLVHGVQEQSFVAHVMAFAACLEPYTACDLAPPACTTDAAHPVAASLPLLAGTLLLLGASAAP
bIAP act: intestinal alkaline phosphatase (bovine) activation; purified bovine IAP, CDP-star luminescence, 30 min; stronger effect = higher value; fold of DMSO-control signal, blank-subtracted; activation factor at 20 µM; hit rate 0.17% among 200,000;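 active = activation factor of 2 or more at 20 µM, a signal rise over negative controls twice the positive control's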
hIAP block: blocks human intestinal alkaline phosphatase; AID 2544; P09923; purified IAP, CDP-Star luminescence, 30 min; hit rate 0.12% among 330,000; inhibition, % at 10 µM;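 active = inhibition reaching a set limit with compound at 10 µM in the primary screen, cut at about 35% in these data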;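 also: plate controls were DMSO wells with enzyme for no effect and no-enzyme buffer wells for full effect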
mIAP activ: increases mouse intestinal alkaline phosphatase activity | muIAP, CDP-Star luminescence, 30 min; stronger effect = higher value; 1 = vehicle-only enzyme signal, 0 = enzyme-free wells | activation factor at 10 µM | hit rate 0.24% among 330,000 | AID 2805;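 active = activation factor of at least 2 at 20 µM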
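Assay system: mouse IAP enzyme; reagent: chemiluminescent substrate CDP-Star; dosing: test compounds delivered from DMSO solution; schedule: 30 min at room temperature; measured by: luminescence from enzymatic CDP-Star hydrolysis; controls: DMSO-only wells and no-enzyme negative control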
mIAP inh confirm: mouse IAP inhibition confirmation; shares compounds with mIAP block; purified mouse IAP, CDP-Star luminescence, 30 min; inhibition, % at 10 µM; hit rate 4.7% among 11,000;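 active = inhibition of at least 40% at 10 µM in either of the two replicates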;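 also: plate controls were DMSO wells with enzyme for no effect and buffer wells lacking enzyme for full effect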
* hit, by the source's call; x = no result shown.

SMILES	bIAP inhibitor	mIAP block	hIAP act	bIAP act	hIAP block	mIAP activ	mIAP inh confirm
Cn1c(N=Nc2ccccc2)nc2ccccc21	x	14.5	1.01	0.5	-1.1	0.855	x
CC(C)(C)c1ccc(C(CC(=O)O)NC(=O)Cc2ccc(Cl)cc2)cc1 (stereo unspecified)	x	-8.2	0.803	x	19.7	1.08	x
Cn1cccc1C(=O)OCc1cc(Cl)cc2c1OCOC2	-1.3	6.2	1.07	1	-6.9	0.938	24.1*
COCCNC(=O)C(c1cccc(OC)c1)N(Cc1cccs1)C(=O)Cn1nnc2ccccc21 (stereo unspecified)	8.6	-2.4	0.918	0.9	8.2	1.02	x
NS(=O)(=O)c1cc(C(=O)NC2CCSc3ccccc32)ccc1Cl (stereo unspecified)	x	71.5*	0.906	x	9.4	0.285	84.0*
COCCCn1c(C)cc(C(=O)CN2c3cccc4cccc(c34)S2(=O)=O)c1C	x	7.6	0.925	x	7.4	0.924	x
C/C(=N\NC(=O)c1cc(O)cc(O)c1)c1ccc(NC(=O)Cc2ccccc2)cc1	x	50.5*	1.03	x	-3.0	0.495	56.8*
O=C(Nc1cccc(Cl)c1)NC1CC2CCC1C2 (stereo unspecified)	x	-219.7	1.11	x	-10.6	3.2*	-163.6
Cc1nn(-c2ccccc2)c(Cl)c1/C=N/NC(=O)c1[nH]ncc1Br	x	10.2	1.54	x	-53.8	0.898	x
CC(C)CC(C(=O)Nc1oc(-c2ccco2)c(-c2ccco2)c1C#N)N1C(=O)c2ccccc2C1=O (stereo unspecified)	-2.1	44.9*	1.11	1	-11.1	0.551	47.7*
CCCS(=O)(=O)N1CCCC(C(=O)NCCc2cccc(C)c2)C1 (stereo unspecified)	x	0.8	1.04	x	-3.9	0.992	x
Cc1cc(C)cc(NC(=O)C2CCN(S(=O)(=O)c3ccc4c(c3)NC(=O)C(C)S4)CC2)c1 (stereo unspecified)	x	-145.1	1.44	x	-43.5	2.45*	-96.0
CSc1cccc(NC(=O)Nc2ccccc2)c1	26.4	-177.2	1.06	0.7	-6.5	2.77*	-110.3
CC(C)Cc1nnc(NC(=O)CCC(=O)N2CCN(c3ccccc3F)CC2)s1	x	-4.2	1.26	x	-26.0	1.04	x
O=S(=O)(CCc1ccncc1)c1ccc(Cl)cc1	x	-2.7	1.28	x	-28.0	1.03	x
Cc1ccccc1NC(=S)NCCC(c1ccccc1)c1ccccc1	-10.0	-269.0	1.01	1.1	-1.0	3.69*	-96.0
Cc1ccc(S(=O)(=O)N2CCC(C(=O)OCC(=O)N(C)C3CCS(=O)(=O)C3)CC2)cc1C (stereo unspecified)	x	-6.7	0.942	x	5.8	1.07	x
Cc1nc2cc(-c3ccsc3-n3c(C)ccc3C)[nH]n2c(=O)c1Cl	8.4	63.3*	0.913	0.9	8.7	0.367	78.3*
Cc1cc(NC(=O)Nc2cccc(Cl)c2)n(-c2ccccc2)n1	x	-204.0	1.86	x	-86.3	3.04*	-97.1
CN(C(=O)COC(=O)c1ccc(-c2ccc(O)cc2)cc1)C1CCS(=O)(=O)C1 (stereo unspecified)	x	-0.4	0.902	x	9.8	1	x
CC(=O)Nc1ccc(NC(=O)C(C)OC(=O)CNS(=O)(=O)c2ccc(Br)cc2Cl)cc1 (stereo unspecified)	x	5.4	0.854	x	14.6	0.946	x
NS(=O)(=O)c1ccc(NC(=S)NC(=O)/C=C/c2ccco2)cc1	8.8	90.8*	0.961	0.9	3.9	0.092	77.3*
C=C1c2cccc(O)c2C(=O)C2C(=O)[C@]3(O)C(=O)C(C(N)=O)C(=O)[C@@H](N(C)C)[C@@H]3[C@@H](O)[C@H]12 (stereo partly specified)	x	48.8*	0.891	x	10.9	0.512	48.0*
CC(C)(C)OC(=O)NCCCC[C@H](NC(=O)c1nc[nH]c1C(=O)NCc1ccccc1)C(=O)OC(C)(C)C	-17.0	-34.5	1.5	1.2	-50.0	1.34	x
Cc1ccc(/C=C2\SC(=S)N(/N=C/c3cc([N+](=O)[O-])ccc3O)C2=O)o1	0.5	82.0*	0.815	1	18.5	0.18	86.3*
SMILES	bIAP inhibitor	mIAP block	hIAP act	bIAP act	hIAP block	mIAP activ	mIAP inh confirm
O=C(CN1CCN(c2ccccc2F)CC1)c1ccc(O)c(O)c1	x	45.3*	0.852	x	14.8	0.547	50.6*
CC1CC(=O)N(CC(=O)NCc2ccccc2)c2ccccc2S1(=O)=O (stereo unspecified)	x	-2.3	1.11	x	-10.8	1.02	x
Cc1cccc(NC(=O)[C@H](Cc2ccccc2)NC(=O)OCc2ccccc2)c1	-0.2	-57.0	0.954	1	4.6	1.57	x
Cc1cc(Cl)cc(C)c1OCCCCn1ccnc1	-8.6	-2.6	0.946	1.1	5.4	1.03	x
Cc1onc(-c2ccccc2)c1CNC(=O)Nc1cccc(Cl)c1	x	-302.3	1.26	x	-25.9	4.02*	-132.6
C=C(C)c1cccc(C(C)(C)NC(=O)Nc2ccc(OC)cc2)c1	-0.6	-7.5	0.799	1	20.1	1.07	x
O=C(/C=C/c1ccco1)NCc1ccc(F)cc1	-4.8	-0.1	0.959	1	4.1	1	x
Cc1cccc(NC(=O)NC2CCCCCCC2)c1	x	-117.5	1.35	x	-34.7	2.17*	-145.2
Cc1cc(=O)[nH]c(N/N=C/c2ccc(O)c(O)c2)n1	x	43.4*	1.26	x	-26.4	0.566	45.2*
N#Cc1c(SCC(=O)Nc2nc3ccc(Br)cc3s2)sc2c(O)cc(=O)[nH]c12	x	41.4*	1.02	x	-2.0	0.586	71.8*
O=c1c(O)c(-c2cc(O)c(O)c(O)c2)oc2cc(O)cc(O)c12	x	75.1*	1.2	x	-19.7	0.249	75.2*
NC(=O)C1CCN(Cc2nc3cc(C(F)(F)F)ccc3c(=O)[nH]2)CC1	x	5.5	1.05	x	-5.5	0.945	x
CC(O)c1cccc(NC(=O)CCC(=O)O)c1 (stereo unspecified)	10.3	-9.3	0.836	0.9	16.4	1.09	x
Cc1ccc(S(=O)(=O)N2CCC(C(=O)Nc3ccc(S(=O)(=O)N4CCCC4)cc3)CC2)cc1C	x	-115.1	0.918	x	8.2	2.15*	-121.7
Cc1ccc(NC(=S)NCCSc2ccc(Cl)cc2)c(C)c1	-14.7	-99.0	0.998	1.1	0.2	1.99	x
O=C1c2cccc(O)c2C(=O)c2c(O)cc(CO)cc21	x	44.9*	0.829	x	17.1	0.551	51.7*
O=C(O)CCN1C(=O)/C(=C/c2ccc(-c3nc4ccccc4s3)o2)SC1=S	38.3	36.6	0.845	0.6	15.5	0.634	x
Nc1cc2nc3ccccc3oc-2cc1=O	x	50.5*	0.97	x	3.0	0.495	41.5*
c1ccc(-c2csc(NC3CCCCC3)n2)cc1	x	3.9	0.796	x	20.4	0.961	x
COC(=O)c1ccc(C)c(-n2c(=O)n(Cc3ccccc3)c(=O)c3[nH]cnc32)c1	x	2.6	0.981	x	1.9	0.974	x

Bioassay records deposited in PubChem by Sanford-Burnham Center for Chemical Genomics.
